The results in this text go back to ChEMBL document CHEMBL1275272, “Synthesis, characterization and antimicrobial activity of some disubstituted 1,3,4-oxadiazoles carrying 2-(aryloxymethyl)phenyl moiety” (2010).

The structures appear in SMILES notation. Converted amounts (≈) assume the structure as drawn.

Type in all cases: functional
Experiment [1] concerns Escherichia coli. Kind of experiment: Antibacterial activity against Escherichia coli after 16 to 18 hrs by serial dilution method. The conditions noted are these: for MIC: Escherichia coli. In outline: (§1)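 The test compound was dissolved in DMF and serially diluted. A standard drop of the prepared microbial culture was added to each dilution, and tubes were incubated at 37 °C for 16–18 h. MIC was taken as the highest dilution that stayed clear with no visible turbidity.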

Experiment [2] relates to Staphylococcus aureus. The experiment can be described thus: Antibacterial activity against Staphylococcus aureus after 16 to 18 hrs by serial dilution method. The conditions noted are these: for MIC: Staphylococcus aureus. In outline:
as §1

Experiment [3] deals with Talaromyces marneffei. The experiment can be described thus: Antifungal activity against Penicillium marneffei after 16 to 18 hrs by serial dilution method. The conditions noted are these: for MIC: Talaromyces marneffei. In outline:
as §1

In experiment [4] the test system is Aspergillus flavus. The experiment can be described thus: Antifungal activity against Aspergillus flavus after 16 to 18 hrs by serial dilution method. The conditions noted are these: for MIC: Aspergillus flavus. In outline: as §1
Experiment [5] deals with Aspergillus fumigatus. The experiment can be described thus: Antifungal activity against Aspergillus fumigatus after 16 to 18 hrs by serial dilution method. The settings on record: for MIC: Aspergillus fumigatus.
The test system of experiment [6] is Trichophyton mentagrophytes. The experiment can be described thus: Antifungal activity against Trichophyton mentagrophytes after 16 to 18 hrs by serial dilution method. The conditions noted are these: for MIC: Trichophyton mentagrophytes.
Experiment [7] relates to Klebsiella pneumoniae. Kind of experiment: Antibacterial activity against Klebsiella pneumoniae after 16 to 18 hrs by serial dilution method. The conditions noted are these: for MIC: Klebsiella pneumoniae.
In experiment [8] the test system is Pseudomonas aeruginosa. The experiment can be described thus: Antibacterial activity against Pseudomonas aeruginosa after 16 to 18 hrs by serial dilution method. The settings on record: for MIC: Pseudomonas aeruginosa. In outline: as §1

Consider `CCSc1nnc(-c2ccccc2COc2ccc(C)cc2)o1`, for which the “inhibition zone (IZ)” value in experiment [1], in experiment [2], in experiment [3], in experiment [4], in experiment [5] and in experiment [6] was under 10 mm throughout. Moreover, the “inhibition zone (IZ)” value in experiment [7] and in experiment [8] was under 10 mm each time. Moreover, the minimal inhibitory concentration (MIC) in experiment [1], in experiment [2], in experiment [3], in experiment [4], in experiment [5] and in experiment [6] was 25 µg/mL (≈ 76.6 µM) in each case. Further, the MIC in experiment [7] and in experiment [8] was 25 µg/mL (≈ 76.6 µM) throughout.

As to `CCSc1nnc(-c2ccccc2COc2ccc(Cl)cc2)o1`, the “inhibition zone (IZ)” value in experiment [1], in experiment [2], in experiment [3], in experiment [4], in experiment [5] and in experiment [6] was under 10 mm each time. Also, the “inhibition zone (IZ)” value in experiment [7] and in experiment [8] was under 10 mm each time. Also, the minimum inhibitory concentration (MIC) in experiment [1], in experiment [2], in experiment [3], in experiment [4], in experiment [5] and in experiment [6] was 25 µg/mL (≈ 72.1 µM) each time. In addition, the minimal inhibitory concentration (MIC) in experiment [7] and in experiment [8] was 25 µg/mL (≈ 72.1 µM) throughout.

As to `Cc1ccccc1OCc1ccccc1-c1nnc(SCc2ccccc2)o1`, the “inhibition zone (IZ)” value in experiment [1], in experiment [2], in experiment [3], in experiment [4], in experiment [5] and in experiment [6] was under 10 mm in each case. In addition, the “inhibition zone (IZ)” value in experiment [7] and in experiment [8] was under 10 mm in each case. Further, the minimal inhibitory concentration (MIC) in experiment [1], in experiment [2], in experiment [3], in experiment [4], in experiment [5] and in experiment [6] was 25 µg/mL (≈ 64.4 µM) throughout. Also, the MIC in experiment [7] and in experiment [8] was 25 µg/mL (≈ 64.4 µM) throughout.

With `Cc1cccc(OCc2ccccc2-c2nnc(SCc3ccccc3)o2)c1`, the “inhibition zone (IZ)” value in experiment [1], in experiment [2], in experiment [3], in experiment [4], in experiment [5] and in experiment [6] was under 10 mm in each case. Further, the “inhibition zone (IZ)” value in experiment [7] and in experiment [8] was under 10 mm throughout. The MIC in experiment [1], in experiment [2], in experiment [3], in experiment [4], in experiment [5] and in experiment [6] was 25 µg/mL (≈ 64.4 µM) in each case. Besides, the MIC in experiment [7] and in experiment [8] was 25 µg/mL (≈ 64.4 µM) throughout.

On to `Cc1ccc(OCc2ccccc2-c2nnc(SCc3ccccc3)o2)cc1`, for which the “inhibition zone (IZ)” value in experiment [1], in experiment [2], in experiment [3], in experiment [4], in experiment [5] and in experiment [6] was under 10 mm each time. Moreover, the “inhibition zone (IZ)” value in experiment [7] and in experiment [8] was under 10 mm in each case. Further, the MIC in experiment [1], in experiment [2], in experiment [3], in experiment [4], in experiment [5] and in experiment [6] was 25 µg/mL (≈ 64.4 µM) each time. The MIC in experiment [7] and in experiment [8] was 25 µg/mL (≈ 64.4 µM) throughout.

For `Clc1ccc(OCc2ccccc2-c2nnc(SCc3ccccc3)o2)cc1`, the “inhibition zone (IZ)” value in experiment [1], in experiment [2], in experiment [3], in experiment [4], in experiment [5] and in experiment [6] was under 10 mm throughout. The “inhibition zone (IZ)” value in experiment [7] and in experiment [8] was under 10 mm throughout. The MIC in experiment [1], in experiment [2], in experiment [3], in experiment [4], in experiment [5] and in experiment [6] was 25 µg/mL (≈ 61.1 µM) each time. Also, the minimum inhibitory concentration (MIC) in experiment [7] and in experiment [8] was 25 µg/mL (≈ 61.1 µM) throughout.

`Cc1ccccc1OCc1ccccc1-c1nnc(SCc2ccc(Cl)cc2Cl)o1`: the “inhibition zone (IZ)” value in experiment [1] came out at 11 mm; in experiment [2], 16 mm; in experiment [3] it was 16 mm; in experiment [4] it was 16 mm; in experiment [5], 16 mm; in experiment [6] it was 11 mm. Also, the “inhibition zone (IZ)” value in experiment [7] and in experiment [8] was 16 mm each time. The minimal inhibitory concentration (MIC) in experiment [1] is 12.5 µg/mL (≈ 27.3 µM); in experiment [2], 6.25 µg/mL (≈ 13.7 µM); in experiment [3] it was 6.25 µg/mL (≈ 13.7 µM); in experiment [4], 6.25 µg/mL (≈ 13.7 µM); in experiment [5] it was 6.25 µg/mL (≈ 13.7 µM); in experiment [6] it was 12.5 µg/mL (≈ 27.3 µM). Also, the MIC in experiment [7] and in experiment [8] was 6.25 µg/mL (≈ 13.7 µM) throughout.

Consider `Cc1cccc(OCc2ccccc2-c2nnc(SCc3ccc(Cl)cc3Cl)o2)c1`, for which the “inhibition zone (IZ)” value in experiment [1] is given as 16 mm; in experiment [2] it was 16 mm; in experiment [3] it was 16 mm; in experiment [4], 11 mm; in experiment [5], 16 mm; in experiment [6] it was 11 mm. The “inhibition zone (IZ)” value in experiment [7] and in experiment [8] was 16 mm each time. The MIC in experiment [1] was determined as 6.25 µg/mL (≈ 13.7 µM); in experiment [2] it was 6.25 µg/mL (≈ 13.7 µM); in experiment [3], 6.25 µg/mL (≈ 13.7 µM); in experiment [4] it was 12.5 µg/mL (≈ 27.3 µM); in experiment [5] it was 6.25 µg/mL (≈ 13.7 µM); in experiment [6], 12.5 µg/mL (≈ 27.3 µM). Besides, the MIC in experiment [7] and in experiment [8] was 6.25 µg/mL (≈ 13.7 µM) each time.

`Cc1ccc(OCc2ccccc2-c2nnc(SCc3ccc(Cl)cc3Cl)o2)cc1`: the “inhibition zone (IZ)” value in experiment [1], in experiment [2], in experiment [3], in experiment [4], in experiment [5] and in experiment [6] was 16 mm throughout. Also, the “inhibition zone (IZ)” value in experiment [7] and in experiment [8] was 16 mm throughout. The minimal inhibitory concentration (MIC) in experiment [1], in experiment [2], in experiment [3], in experiment [4], in experiment [5] and in experiment [6] was 6.25 µg/mL (≈ 13.7 µM) in each case. The MIC in experiment [7] and in experiment [8] was 6.25 µg/mL (≈ 13.7 µM) each time.

With `Clc1ccc(OCc2ccccc2-c2nnc(SCc3ccc(Cl)cc3Cl)o2)cc1`, the “inhibition zone (IZ)” value in experiment [1], in experiment [2], in experiment [3], in experiment [4], in experiment [5] and in experiment [6] was 16 mm each time. The “inhibition zone (IZ)” value in experiment [7] and in experiment [8] was 16 mm in each case. Besides, the minimal inhibitory concentration (MIC) in experiment [1], in experiment [2], in experiment [3], in experiment [4], in experiment [5] and in experiment [6] was 6.25 µg/mL (≈ 13.1 µM) each time. Further, the MIC in experiment [7] and in experiment [8] was 6.25 µg/mL (≈ 13.1 µM) each time.

For the compound `Cc1ccccc1OCc1ccccc1-c1nnc(SCc2ccc(Cl)cc2)o1`, the “inhibition zone (IZ)” value in experiment [1], in experiment [2], in experiment [3], in experiment [4], in experiment [5] and in experiment [6] was 11 mm each time. Besides, the “inhibition zone (IZ)” value in experiment [7] and in experiment [8] was 11 mm in each case. For the same compound, the MIC in experiment [1], in experiment [2], in experiment [3], in experiment [4], in experiment [5] and in experiment [6] was 12.5 µg/mL (≈ 29.6 µM) throughout. The minimum inhibitory concentration (MIC) in experiment [7] and in experiment [8] was 12.5 µg/mL (≈ 29.6 µM) throughout.

For the compound `Cc1cccc(OCc2ccccc2-c2nnc(SCc3ccc(Cl)cc3)o2)c1`, the “inhibition zone (IZ)” value in experiment [1], in experiment [2], in experiment [3], in experiment [4], in experiment [5] and in experiment [6] was 11 mm throughout. The “inhibition zone (IZ)” value in experiment [7] and in experiment [8] was 11 mm in each case. The MIC in experiment [1], in experiment [2], in experiment [3], in experiment [4], in experiment [5] and in experiment [6] was 12.5 µg/mL (≈ 29.6 µM) in each case. Further, the MIC in experiment [7] and in experiment [8] was 12.5 µg/mL (≈ 29.6 µM) in each case.
